This is a sample that favours compounds with a hit; in the whole collection about 1.9% have one here.
ARFGAP1 inhibitor: inhibits rat ARF GTPase activating protein 1. Q62848. Arfgap1-stimulated ARF1 GTP hydrolysis, GDP FP detection. inhibition, % at 16.5 µM. 360,000 compounds, 0.26% hits. AID 651572;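 active means inhibition above a per-plate limit, mean inhibition of low control wells plus 3 SD, cut at about 25% in these data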
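system = rat Arfgap1 catalytic domain, aa 1-136 | technique = FP, GDP Alexa 633 tracer displaced from anti-GDP antibody, 620/688 nm | compound = one concentration, 16.5 µM, DMSO 1.26% | medium = HEPES-based buffer, pH 7.5 | timing = compound-enzyme preincubation 20 min, reaction 120 min, detection 60 min, 25 °C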
Rtt109 Vps75: blocks Candida albicans Rtt109/Vps75 acetyltransferase activity | Q5AAJ8 | purified Rtt109/Vps75, ThioGlo CoA-SH fluorescence, 4 h | inhibition, % at 34.9 µM | 330,000 compounds, 0.16% hits | AID 540336;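 active means inhibition of at least 50% in every replicate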
Target sequence (Q5AAJ8 whole entry, looked up): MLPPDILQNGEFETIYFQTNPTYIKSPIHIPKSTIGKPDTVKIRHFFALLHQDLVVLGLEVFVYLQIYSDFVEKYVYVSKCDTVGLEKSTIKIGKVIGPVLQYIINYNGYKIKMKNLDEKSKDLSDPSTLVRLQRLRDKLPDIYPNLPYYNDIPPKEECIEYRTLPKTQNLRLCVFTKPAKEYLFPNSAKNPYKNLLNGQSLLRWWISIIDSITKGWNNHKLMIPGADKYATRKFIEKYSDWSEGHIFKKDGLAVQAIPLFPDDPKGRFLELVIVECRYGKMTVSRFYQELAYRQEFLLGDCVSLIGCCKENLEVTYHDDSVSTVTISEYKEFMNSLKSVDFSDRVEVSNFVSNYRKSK
FGF22 binding: FGF22 (human) thermal shift binding. AID 651658. Q9HCT0. 340,000 compounds, 1.5% hits. activity (Tm shift, normalised), % at 9.99 µM. recombinant FGF22 thermal shift, SYPRO orange fluorescence; percent of sucrose octasulfate shift, DMSO zero;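 active means mean Tm shift, scaled 0 neutral to 100 positive control, at about 1.3% or above, every replicate too, limit read from the data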
Target sequence (Q9HCT0 whole entry, looked up): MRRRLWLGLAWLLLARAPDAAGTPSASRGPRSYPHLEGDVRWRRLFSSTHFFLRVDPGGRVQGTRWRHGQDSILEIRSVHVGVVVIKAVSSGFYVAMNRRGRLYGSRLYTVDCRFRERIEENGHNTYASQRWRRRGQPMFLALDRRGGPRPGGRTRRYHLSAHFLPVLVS
Efflux pump mplx: inhibitors of Candida antifungal efflux pumps expressed in yeast. S. cerevisiae Candida pump triplex, Nile Red efflux. inhibition, % at 10 µM. 330,000 compounds, 0.44% hits;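 active means plate passing quality check with inhibition over a set limit, or well fluorescence over plate mean plus 4 SD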;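 further: Nile Red retained in pooled yeast measured as flow cytometry median fluorescence; higher means more Nile Red kept so more efflux inhibition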
ASAP1 GAP inh: ASAP1 ArfGAP inhibition | Q9ULH1 | ASAP1-stimulated ARF1 GTP hydrolysis, GDP FP detection | inhibition, % at 16.5 µM | 360,000 compounds, 0.19% hits | AID 624377; in the data active means inhibition above about 25%
Yeast cmpd fluor: flagged as fluorescent in efflux inhibitor counter-screen. S. cerevisiae AD/pABC3, compound fluorescence, flow cytometry. shares compounds with Efflux pump mplx. AID 588517. fluorescence ratio to DMSO, % at 10 µM. 1,700 compounds, 4% hits;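 active means fluorescence ratio to DMSO above its plate's cutoff, the plate mean ratio plus 5 SD, cut at about 210% in these data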;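 further: unstained yeast with no Nile Red so the signal is compound autofluorescence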
CaMdr1 efflux inh: blocks the Candida albicans Mdr1 efflux pump in yeast; shares compounds with Efflux pump mplx; S. cerevisiae AD/CaMDR1, Nile Red efflux, flow cytometry; inhibition, % at 10 µM; 1,700 compounds, 1% hits; in the data active means inhibition above about 26%;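 further: higher means more Nile Red retained so more efflux inhibition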
CaCdr2 efflux inh: blocks the Candida albicans Cdr2 efflux pump in yeast; 1,700 compounds, 4% hits; Nile Red retention ratio vs DMSO, % at 10 µM; S. cerevisiae AD/CaCDR2, Nile Red retention, flow cytometry; AID 588520; shares compounds with Efflux pump mplx; in the data active means Nile Red retention ratio vs DMSO above about 190%;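 further: higher ratio means more blocking of Cdr2 efflux of the dye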
CaCdr1 efflux inh: blocks the Candida albicans Cdr1 efflux pump in yeast | inhibition, % at 10 µM | shares compounds with Efflux pump mplx | 1,700 compounds, 1% hits | S. cerevisiae AD/CaCDR1, Nile Red efflux, flow cytometry;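 active means inhibition above the screen-wide mean plus twice its standard deviation, cut at about 32% in these data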
Each line names hits and unclear results; the compound was inactive in the other large screens (follow-up assays come after a bar, where shown).

Cc1ccc(C(=O)N2CCC3(CC2)Oc2ccc(Cl)cc2C(=O)C32CC(c3cccnc3)=NO2)s1 (stereo unspecified)	none | Yeast cmpd fluor inactive | CaMdr1 efflux inh inactive | CaCdr2 efflux inh inactive | CaCdr1 efflux inh inactive
COc1ccc(CCC(=O)NCc2cn3ccc(C)cc3n2)cc1	none
COC(=O)c1sc(NC(=O)CSc2nnc(Cn3nnc4ccccc43)n2C)nc1C	Efflux pump mplx 13.8 | Yeast cmpd fluor inactive | CaMdr1 efflux inh inactive | CaCdr2 efflux inh inactive | CaCdr1 efflux inh inactive
O=C(N/N=C/c1ccc(-c2ccc(Br)cc2)o1)c1ccc2c(c1)OCO2	none
COc1ccc(/C=C/C(=O)Nc2ccc(C(C)=O)cc2)cc1S(=O)(=O)N1CCOCC1	none (no result: Rtt109 Vps75, Efflux pump mplx)
CC(=O)c1ccc(NC(=O)c2ccc(NC(=O)c3ccco3)cc2)cc1	Efflux pump mplx 6.2 (no result: ARFGAP1 inhibitor, FGF22 binding, ASAP1 GAP inh) | Yeast cmpd fluor inactive | CaMdr1 efflux inh inactive | CaCdr2 efflux inh inactive | CaCdr1 efflux inh inactive
Cc1ccc(NC(=O)CN(C)C(=O)C(C)OC(=O)c2ccccc2NCCO)cc1 (stereo unspecified)	none
OC(CN1CCN(Cc2ccccc2)CC1)c1ccc(Br)cc1 (stereo unspecified)	none
CC(=O)Nc1ccc(Nc2nccc(C)n2)cc1	none (no result: Rtt109 Vps75, Efflux pump mplx)
COC(=O)c1ccc(C(=O)N(Cc2ccccc2)c2ccccc2)cc1	none
C=CCn1cc(/C=C/c2cc[n+](C)cc2)c2ccccc21	none | Yeast cmpd fluor 289 | CaMdr1 efflux inh inactive | CaCdr2 efflux inh inactive | CaCdr1 efflux inh inactive
COc1cc([N+](=O)[O-])ccc1NC(=O)NN1CCN(C)CC1	Efflux pump mplx 5.3 | Yeast cmpd fluor inactive | CaMdr1 efflux inh inactive | CaCdr2 efflux inh inactive | CaCdr1 efflux inh inactive
COc1ccc2sc(-c3ccccc3OC)c(-c3ccc(OCCN(C)C)cc3)c2c1	Efflux pump mplx 196 | Yeast cmpd fluor inactive | CaMdr1 efflux inh inactive | CaCdr2 efflux inh active | CaCdr1 efflux inh inactive
CCN(CC)C(=O)Cn1c(C)c(/C=C/c2cc[n+](C)cc2)c2ccccc21	none | Yeast cmpd fluor 365 | CaMdr1 efflux inh inactive | CaCdr2 efflux inh inactive | CaCdr1 efflux inh inactive
O=C(CSc1nc2nc3c(cc2c(=O)n1-c1ccccc1)CCCC3)Nc1cccc2ccccc12	Efflux pump mplx 1.1 | Yeast cmpd fluor inactive | CaMdr1 efflux inh inactive | CaCdr2 efflux inh inactive | CaCdr1 efflux inh inactive
N#C/C(=C/c1ccc(Br)s1)C(=O)NCCc1c[nH]c2ccccc12	Efflux pump mplx 5.5 | Yeast cmpd fluor inactive | CaMdr1 efflux inh inactive | CaCdr2 efflux inh inactive | CaCdr1 efflux inh inactive
Cc1ccc(S(=O)(=O)N2CCN(S(=O)(=O)N3CCOCC3)CC2)cc1C	none (no result: FGF22 binding)
COc1cccc(-c2nnc(SC(C(=O)c3c[nH]c4ccccc34)c3ccccc3)n2C)c1 (stereo unspecified)	FGF22 binding 43, Efflux pump mplx 0.8 | Yeast cmpd fluor inactive | CaMdr1 efflux inh inactive | CaCdr2 efflux inh inactive | CaCdr1 efflux inh inactive
COc1ccccc1C(=O)Nc1ccnn1C1CCN(C(C)CSC)CC1 (stereo unspecified)	none
CC(=O)N(\C=C/C=C/C=C1\Sc2ccccc2C1=O)c1ccccc1	Efflux pump mplx 5.7 | Yeast cmpd fluor 296.9 | CaMdr1 efflux inh inactive | CaCdr2 efflux inh inactive | CaCdr1 efflux inh inactive
CCN(CCn1cccn1)C(=O)CC1C(=O)NCCN1Cc1ccc(OC)c(OC)c1 (stereo unspecified)	none
COc1cc2c(cc1OC)C(c1cc(OC)c(OC)c(OC)c1)NCC2 (stereo unspecified)	Efflux pump mplx 0.6 (no result: FGF22 binding) | Yeast cmpd fluor inactive | CaMdr1 efflux inh inactive | CaCdr2 efflux inh inactive | CaCdr1 efflux inh inactive
C/C(=N\NC(=O)c1cccc(Cl)c1)C1C(=O)c2ccccc2C1=O	Efflux pump mplx 13 | Yeast cmpd fluor inactive | CaMdr1 efflux inh inactive | CaCdr2 efflux inh inactive | CaCdr1 efflux inh inactive
